Activity and IC50 data for four compounds are collected here from ChEMBL document CHEMBL1154351, “Aspergillusol A, an alpha-glucosidase inhibitor from the marine-derived fungus Aspergillus aculeatus” (J Nat Prod, 2009).

One assay concerns HuCC-A1. Put plainly: Cytotoxicity against HuCCa1 cells at 240 uM after 4 days by MTT assay. The settings on record: Homo sapiens. It counts as functional, cell-based.
The test system of the next assay is HepG2. The assay can be described thus: Cytotoxicity against human HepG2 cells after 4 days by MTT assay. It counts as functional, cell-based. The settings on record: HepG2, 96 h. In short, it runs like this: (§1)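 MTT read-out of viability in human HepG2, HuCCA-1 and A549 cancer cell lines, with doxorubicin as reference drug; IC50 values determined.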
The subject of a further assay is HL-60. The assay can be described thus: Cytotoxicity against human HL60 cells by XTT assay. Type of assay: functional, cell-based. In short, it runs like this: (§2)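 XTT read-out of viability in human MOLT-3 and HL-60 cell lines, with doxorubicin as reference drug; IC50 values determined.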
For assay [1], the system named is A549. The assay can be described thus: Cytotoxicity against human A549 cells at 240 uM after 4 days by MTT assay. Type of assay: functional, cell-based. (In general: Tetrazolium dyes change colour on reduction, which living cells bring about.)
The test system of assay [2] is A549. Put plainly: Cytotoxicity against human A549 cells after 4 days by MTT assay. It counts as functional, cell-based. The conditions noted are these: A549, 96 h. In short, it runs like this:
as §1

A short description of assay [3]: Inhibition of Saccharomyces cerevisiae alpha-glucosidase assessed as p-nitrophenol release by colorimetry. In short, it runs like this:
(§3)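 Colorimetric assay with p-nitrophenyl α-D-glucoside substrate at 1.0 mM final. Enzyme at 0.1 U/mL final for S. cerevisiae α-glucosidase and 0.3 U/mL final for B. stearothermophilus α-glucosidase. Run in triplicate (n = 3), with 1-deoxynojirimycin as standard; IC50 determined.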

Assay [4] can be described thus: Inhibition of Bacillus stearothermophilus alpha-glucosidase assessed as p-nitrophenol release by colorimetry. More on the design: species or system Geobacillus stearothermophilus. In short, it runs like this:
as §3

Assay [5] can be described thus: Cytotoxicity against HuCCa1 cells after 4 days by MTT assay. It counts as functional, cell-based. The conditions noted are these: Homo sapiens, HuCC-A1, 96 h. In short, it runs like this: as §1
The target in a further assay is T1, Aromatase (Homo sapiens, UniProt P11511).
T1 sequence (P11511 whole entry): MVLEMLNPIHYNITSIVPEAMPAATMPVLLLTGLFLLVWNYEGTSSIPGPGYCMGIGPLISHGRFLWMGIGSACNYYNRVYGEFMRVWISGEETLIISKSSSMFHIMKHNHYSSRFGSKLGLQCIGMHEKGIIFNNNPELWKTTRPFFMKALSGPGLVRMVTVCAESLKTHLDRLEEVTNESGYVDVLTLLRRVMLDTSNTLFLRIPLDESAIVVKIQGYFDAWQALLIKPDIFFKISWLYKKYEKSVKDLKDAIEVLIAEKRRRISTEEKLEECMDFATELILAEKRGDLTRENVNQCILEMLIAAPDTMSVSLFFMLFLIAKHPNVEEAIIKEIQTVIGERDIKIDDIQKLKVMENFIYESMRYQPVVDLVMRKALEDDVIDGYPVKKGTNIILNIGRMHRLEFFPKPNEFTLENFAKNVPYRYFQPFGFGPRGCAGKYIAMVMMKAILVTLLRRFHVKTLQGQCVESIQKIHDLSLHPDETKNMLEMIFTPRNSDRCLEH
The assay can be described thus: Inhibition of aromatase.

The next assay deals with MOLT-3. Put plainly: Cytotoxicity against human MOLT3 cells by XTT assay. It counts as functional, cell-based. In short, it runs like this:
as §2

Active and inactive are the calls of the source. The calls are words filed in the database; no cut-off is given here.

Consider `O=C(OC[C@@H](OC(=O)c1ccccc1)[C@@H](COC(=O)c1ccccc1)OC(=O)c1ccccc1)c1ccccc1`, for which the result with HuCC-A1 and with A549 [1] was inactive. In addition, the IC50 in the assay with HepG2 was 29 µM; in the assay with HL-60 it was 44 µM.
On to `O=C(OC[C@@H](O)[C@@H](O)COC(=O)/C(Cc1ccc(O)cc1)=N\O)/C(Cc1ccc(O)cc1)=N\O` [ASPERGILLUSOL A], for which the IC50 in the assay on A549 [2] was 74 µM; in [3] it was 465 µM; in assay [4] it was 1060 µM; in [5], 50 µM; in the assay on HepG2, above 105 µM; at Aromatase it was above 100 µM. This compound also yielded an IC50 in the assay on MOLT-3 of 19 µM.
Take `COc1cccc2c1C(=O)c1c(O)c3c(c(O)c1C2=O)C[C@@](O)(C(=O)CO)C[C@@H]3O[C@H]1C[C@H](N)[C@H](O)[C@H](C)O1` [DOXORUBICIN]: the values for the IC50 (in assay [5]; in the assay on HepG2; with MOLT-3) were 0.64 µM, 0.37 µM and 0.04 µM, respectively.
As to `OC[C@H]1NC[C@H](O)[C@@H](O)[C@@H]1O` [DUVOGLUSTAT], the IC50 in assay [3] came to 222 µM; in assay [4], 0.45 µM.

As a reminder, the IC50 is the point on the concentration scale where inhibition reaches its midpoint.
